In ChEMBL document CHEMBL1811788, “Chaxamycins A-D, bioactive ansamycins from a hyper-arid desert Streptomyces sp” (2011) one finds MIC data, which are given here for 2 molecules.

Values after ≈ are worked out from the molar mass of the structure shown.

The subject of assay [1] is Escherichia coli. Description: Antibacterial activity against Escherichia coli ATCC 25922 by agar diffusion method with regression line analysis.
Assay [2] relates to Staphylococcus aureus. Kind of assay: Antibacterial activity against scottish methicillin-resistant Staphylococcus aureus isolate 105 isolated from patient toe wound after 18 hrs by microtiter plate reader assay. It counts as functional. The settings on record: isolate 105, 18 h. In a few lines:
(§1)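 S. aureus grown in Müller-Hinton broth to early stationary phase, diluted to OD650 = 0.0005. Broth microdilution in triplicate, with at least two independent cultures per strain. Test compound (32–0.016 μg/mL) and rifampicin control (0.03–0.001 μg/mL) dissolved in DMSO (up to 0.63%). Incubated 18 h at 37 °C, growth read at OD620. MIC taken as lowest concentration showing no growth versus MH broth control.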

In assay [3] the test system is Staphylococcus aureus. Description: Antibacterial activity against scottish methicillin-resistant Staphylococcus aureus isolate 116 isolated from patient knee abscess after 18 hrs by microtiter plate reader assay. It is filed as functional. The settings on record: isolate 116, Knee. The gist of the method:
as §1

Assay [4] relates to Staphylococcus aureus. Description: Antibacterial activity against scottish methicillin-resistant Staphylococcus aureus isolate 126 isolated from patient nasal swab after 18 hrs by microtiter plate reader assay. It is filed as functional. The note with it: isolate 126, 18 h. In a few lines:
as §1

Assay [5] relates to Staphylococcus aureus. Kind of assay: Antibacterial activity against scottish methicillin-resistant Staphylococcus aureus […] isolated from patient arm cellulitis after 18 hrs by microtiter plate reader assay. The note with it: isolate 153, 18 h. It counts as functional. The gist of the method: as §1
For assay [6], the system named is Staphylococcus aureus. Kind of assay: Antibacterial activity against scottish methicillin-resistant Staphylococcus aureus isolate 161 (PF161) isolated from patient thigh abscess after 18 hrs by microtiter plate reader assay. The note with it: isolate 161, Thigh muscle. It counts as functional. In a few lines: as §1
Assay [7] has as its system Staphylococcus aureus. Description: Antibacterial activity against Staphylococcus aureus RN4220 after 18 hrs by microtiter plate reader assay. The note with it: RN4220, 18 h. It counts as functional. In a few lines: as §1
Assay [8] relates to Staphylococcus aureus. Kind of assay: Antibacterial activity against scottish methicillin-resistant Staphylococcus aureus isolate 161 (PF161d) isolated from patient buttock abscess after 18 hrs by microtiter plate reader assay. It is filed as functional. The note with it: isolate 161, 18 h. In a few lines: as §1
Assay [9] has as its system Staphylococcus aureus. Kind of assay: Antibacterial activity against epidemic methicillin-resistant Staphylococcus aureus isolate 15 isolated from patient urine infection after 18 hrs by microtiter plate reader assay. It counts as functional. The note with it: isolate 15, Urine. In a few lines:
as §1

The test system of assay [10] is Staphylococcus aureus. Kind of assay: Antibacterial activity against epidemic methicillin-resistant Staphylococcus aureus isolate 16 isolated from patient graft wound after 18 hrs by microtiter plate reader assay. It counts as functional. The note with it: isolate 16, 18 h. The gist of the method:
as §1

Assay [11] relates to Staphylococcus aureus. Description: Antibacterial activity against scottish methicillin-resistant Staphylococcus aureus isolate 124 isolated from patient open wound after 18 hrs by microtiter plate reader assay. The note with it: isolate 124, 18 h. It counts as functional. The gist of the method:
as §1

In assay [12] the test system is Staphylococcus aureus. Description: Antibacterial activity against scottish methicillin-resistant Staphylococcus aureus isolate 106 isolated from patient nasal swab after 18 hrs by microtiter plate reader assay. It counts as functional. The note with it: isolate 106, 18 h. The gist of the method:
as §1

The test system of assay [13] is Staphylococcus aureus. Kind of assay: Antibacterial activity against Staphylococcus aureus ATCC 25923 after 18 hrs by microtiter plate reader assay. It is filed as functional. The note with it: ATCC 25923, 18 h.

In the case of `CC(=O)O[C@H]1[C@H](C)[C@H](O)[C@H](C)[C@@H](O)[C@@H](C)/C=C/C=C\C(=O)NC2=C(C)C(=O)c3c(c(O)c(C)c4c3[C@H](O)[C@](C)(O/C=C/[C@H](O)[C@H]1C)O4)C2=O` [CHAXAMYCIN D], the MIC in assay [1] worked out at 1.21 µg/mL (≈ 1.77 µM); in assay [2], 0.13 µg/mL (≈ 0.19 µM); in assay [3], 0.13 µg/mL (≈ 0.19 µM); in assay [4], 0.13 µg/mL (≈ 0.19 µM); in assay [5], 0.25 µg/mL (≈ 0.366 µM); in assay [6], 0.13 µg/mL (≈ 0.19 µM). Also, the MIC was 0.06 µg/mL (≈ 0.0878 µM) in [7]; 0.25 µg/mL (≈ 0.366 µM) in assay [8]; 0.06 µg/mL (≈ 0.0878 µM) in assay [9]; more than 32 µg/mL in [10]; 0.13 µg/mL (≈ 0.19 µM) in assay [11]; 0.25 µg/mL (≈ 0.366 µM) in assay [12]. In addition, the minimal inhibitory concentration (MIC) in [13] stood at 0.05 µg/mL (≈ 0.0731 µM).
Take `CO[C@H]1/C=C/O[C@@]2(C)Oc3c(C)c(O)c4c(O)c(c(/C=N/N5CCN(C)CC5)c(O)c4c3C2=O)NC(=O)/C(C)=C\C=C\[C@H](C)[C@H](O)[C@@H](C)[C@@H](O)[C@@H](C)[C@H](OC(C)=O)[C@@H]1C` [RIFAMPIN]: the MIC was 0.002 µg/mL (≈ 0.00243 µM) in assay [2]; 0.002 µg/mL (≈ 0.00243 µM) in assay [3]; 0.002 µg/mL (≈ 0.00243 µM) in assay [7]; 0.002 µg/mL (≈ 0.00243 µM) in [9]; 4 µg/mL (≈ 4.86 µM) in assay [10]; 0.004 µg/mL (≈ 0.00486 µM) in [12].
